Results from different studies.
Protocols differ between the studies behind these lines.
Target: DNA-dependent protein kinase catalytic subunit (PRKDC, Homo sapiens, UniProt P78527)

Compound	test	system	setting	measurement	value
C=CC(=O)Nc1cc(Nc2nccc(Nc3cc(Cl)c(F)cc3C(C)(C)O)n2)c(OC)cc1N1CC[C@@H](N(C)C)C1	enzyme activity, inhibitor		1 µM	inhibition	-1%
COc1cc2ncnc(Nc3ccc(Oc4ccccc4)cc3C)c2cc1OC	enzyme activity, inhibitor		1 µM	inhibition	9%
CC(C)(C)c1nc2c(s1)c1nc(N)ncc1c1ccc(NS(=O)(=O)c3c(F)cccc3F)c(F)c12	enzyme activity, inhibitor, radiometric		1 µM	remaining activity	94%
Cc1ccc(C(=O)NCc2ccsc2)cc1C#Cc1cn(C(C)C)c2ncnc(N)c12	enzyme activity, inhibitor		1 µM	activity vs control	95%
CS(=O)(=O)Nc1cccc(-c2csc(NC(=O)CSc3nc4nccnc4c(=O)n3CCc3ccccc3)n2)c1	enzyme activity, inhibitor		10 µM	inhibition	12%
CNc1cc(Oc2cc(C(=O)Nc3cc(N4CCN(C)CC4)cc(C(F)(F)F)c3)ccc2C)ncn1	target engagement in cells, inhibitor, chemoproteomics	Huh-7	1 µM	inhibition	-44.8%
Cc1cnc(NC2CCOCC2)nc1-n1cnc(C(=O)NC(CN)c2cc(F)cc(Cl)c2)c1 (stereo not drawn)	enzyme activity, inhibitor, radiometric		1 µM	remaining activity	119%
Cc1cc(NC(=O)c2cccc3cc(-c4cccc5[nH]nc(N)c45)ccc23)ccc1F	enzyme activity, inhibitor		0.1 µM	activity vs control	99%
COc1cc2ncnc(Nc3ccc(Oc4ccccc4)c(C)c3C)c2cc1OC	enzyme activity, inhibitor		1 µM	inhibition	9%
O=C(CSc1nc2nccnc2c(=O)n1CCc1ccccc1)Nc1nccs1	enzyme activity, inhibitor		10 µM	inhibition	23%
CC(C)(C)c1nc(-c2cccc(NS(=O)(=O)c3c(F)cccc3F)c2F)c(-c2ccnc(N)n2)s1	enzyme activity, inhibitor, radiometric		1 µM	remaining activity	92%
Cc1ccc(NC(=O)c2ccc(C)c(C(F)(F)F)c2)cc1C#Cc1nn(C2CCC(O)CC2)c2ncnc(N)c12 (stereo not drawn)	cell-free assay		10 µM	remaining signal	94%
